Source: PMC8811919 (ACS Omega, 2022)
Read-outs that look alike come from different tables or passages of the source.

What was measured:
[1] = system: MCF-7 (human breast adenocarcinoma); test: Cell viability in treated cell lines; assay type: cell-based; conditions: MCF7, 72 h
Outline: (§1)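 Cells were kept in RPMI 1640 with 10% FCS and penicillin/streptomycin at 37 °C, 5% CO2. They were seeded at 6000 cells/well, held 24 h, then given test compound at 0, 15.62, 31.25, 62.5, 125, 250, 500 and 1000 […] for 72 h. MTT (5 mg/mL) was added for 4 h, formazan dissolved in DMSO, and A570 read. Treatment was done in triplicate. EC50 came from sigmoidal variable-slope nonlinear regression of % growth inhibition.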

HeLa (cervical cancer) = test: Cell viability in treated cell lines; assay type: cell-based; conditions: Homo sapiens, 72 h, read-out: EC50 HeLa
Outline: as §1

urease [2] = target: T1, urease (Canavalia ensiformis, UniProt P07374); test: Urease inhibitory assay; assay type: biochemical
Outline: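 Urease in pH 8.2 buffer (0.01 M K2HPO4·3H2O, 1 mM EDTA, 0.01 M LiCl) with 100 mM urea, incubated 15 min at 30 °C with test compound added from a 1 mM solution. Ammonia detected by indophenol: alkali (0.5% NaOH, 0.1% active chloride NaOCl) plus phenol reagent (1% phenol, 0.005% nitroprusside). A630 read after 50 min as change per min; triplicate; acetohydroxamic acid standard; % inhibition.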

urease [3] = target: T1, urease; test: Kinetic study of urease inhibition; assay type: biochemical
MCF-7 cells [4] = test: Late apoptosis study; assay type: cell-based, human; conditions: treated at EC50 of 72 h, 36 h incubation
Outline: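 MCF-7 cells were seeded at 2 × 10^4 on chamber slides and held 24 h at 37 °C, then exposed to test compound for 36 h; untreated cells served as control. Cells were fixed in 4% paraformaldehyde/PBS (pH 7.4) for 25 min at 4 °C and permeabilised with 0.2% Triton X-100 for 5 min. DNA ends were labelled with rTdT/nucleotide mix at 37 °C in the dark. Diluted SSC was added, and nuclei were counterstained with PI (1 μg/mL, 15 min, RT). FITC signal was imaged by high-content microscopy.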

MCF-7 cells [5] = test: Early apoptosis study; assay type: cell-based, human; conditions: treated at EC50 of 72 h for 6 and 9 h
Outline: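 MCF-7 cells were seeded at 10,000 cells/well and held 24 h at 37 °C. The medium was replaced with test compound, alongside a positive control and an untreated control, for 6 and 9 h. Cells were stained with Annexin V-FITC (green) and PI (red) in binding buffer for 10 min at 37 °C. They were imaged by widefield high-content imaging to score early versus late apoptosis and necrosis.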

T1 sequence (P07374 whole entry, looked up): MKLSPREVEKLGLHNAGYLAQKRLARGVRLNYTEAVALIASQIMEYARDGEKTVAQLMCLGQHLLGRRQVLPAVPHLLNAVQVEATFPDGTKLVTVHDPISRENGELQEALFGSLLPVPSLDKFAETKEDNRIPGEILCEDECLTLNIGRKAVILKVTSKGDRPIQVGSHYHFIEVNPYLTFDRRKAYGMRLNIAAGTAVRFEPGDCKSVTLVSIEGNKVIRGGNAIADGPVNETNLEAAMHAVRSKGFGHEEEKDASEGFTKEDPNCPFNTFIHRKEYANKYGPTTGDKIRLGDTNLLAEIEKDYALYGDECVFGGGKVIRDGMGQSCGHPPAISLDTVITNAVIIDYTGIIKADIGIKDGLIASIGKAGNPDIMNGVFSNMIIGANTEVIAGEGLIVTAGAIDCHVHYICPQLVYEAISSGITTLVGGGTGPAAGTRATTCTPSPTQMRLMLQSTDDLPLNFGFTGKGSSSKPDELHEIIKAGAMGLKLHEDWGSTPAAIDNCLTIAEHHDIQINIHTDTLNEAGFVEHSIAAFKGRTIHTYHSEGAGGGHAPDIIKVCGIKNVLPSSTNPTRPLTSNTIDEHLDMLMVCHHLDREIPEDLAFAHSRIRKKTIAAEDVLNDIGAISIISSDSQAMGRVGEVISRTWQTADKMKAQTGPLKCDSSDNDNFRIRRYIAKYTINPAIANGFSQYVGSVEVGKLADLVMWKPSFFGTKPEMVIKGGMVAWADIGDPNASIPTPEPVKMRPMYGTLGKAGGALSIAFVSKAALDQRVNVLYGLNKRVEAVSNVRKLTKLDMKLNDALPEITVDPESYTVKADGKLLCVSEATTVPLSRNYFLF

Row | SMILES | EC50 ([1]; read-out: EC50 MCF-7) [µM] | EC50 (HeLa (cervical cancer)) [µM] | IC50 (urease [2]) [µM] | other results
1 | Cc1ccc(C2CC(c3ccccc3O)=NN2c2ccccc2)c(C)c1 (stereo not shown) [Compound 2p, 1-Phenyl-3(2-hydroxy-phenyl)-5(2,4-dimethyl-phenyl)-2-pyrazoline] | > 500 | > 500 | 12.2 ± 0.38 | 
2 | COc1cc(C2CC(c3ccccc3O)=NN2c2ccccc2)cc(OC)c1OC (stereo not shown) [Compound 2d, 1-Phenyl-3(2-hydroxy-phenyl)-5-(3,4,5-trimethoxyphenyl)-2-pyrazoline] | > 500 | > 500 | 13.3 ± 0.25 | 
3 | CCCCCOC(=O)Nc1nc(=O)n([C@@H]2O[C@H](C)[C@@H](O)[C@H]2O)cc1F [CP, capecitabine, reference compound] |  |  |  | EC50 ([1]; read-out: EC50 on MCF-7): 980 µM; DNA fragmentation (TUNEL, green stain of nuclei) (MCF-7 cells [4]): green-stained nuclei were observed
4 | Oc1ccccc1C1=NN(c2ccccc2)C(c2ccccc2)C1 (stereo not shown) [Compound 2l, 1-Phenyl-3(2-hydroxy-phenyl)-5-phenyl-2-pyrazoline] | 120 ± 0.1 | 510 |  | urease IC50 ± SEM (urease [2]; pH 8.2, 30 °C, 100 mM urea): NA* ^a; mode of MCF-7 cell death (Annexin V-FITC/PI staining) (MCF-7 cells [5]): induce early apoptosis; DNA fragmentation (TUNEL, green stain of nuclei) (MCF-7 cells [4]): morphologically detectable (green)

Now from value to molecule, other results behind:

Row | EC50 ([1]; read-out: EC50 MCF-7) [µM] | EC50 (HeLa (cervical cancer)) [µM] | IC50 (urease [2]) [µM] | SMILES | other results
5 | > 500 | > 500 | 11.3 ± 0.51 | O=C(O)c1ccc(C2CC(c3ccccc3O)=NN2c2ccccc2)cc1 (stereo not shown) [Compound 2h, 1-Phenyl-3(2-hydroxy-phenyl)-5-(4-carboxyphenyl)-2-pyrazoline] | 
6 | > 500 | > 500 | 9.13 ± 0.25 | COc1ccc(C2CC(c3ccccc3O)=NN2c2ccccc2)cc1OC (stereo not shown) [Compound 2g, 1-Phenyl-3(2-hydroxy-phenyl)-5-(3,4-dimethoxyphenyl)-2-pyrazoline] | Ki (urease [3]): 19.1 µM; mode of inhibition (urease [3]; urease): competitive inhibition; Vmax (urease [3]; urease, at a 20 μM inhibitor concentration): 5.76 µM/min
7 | > 500 | > 500 | 12.6 ± 0.43 | Oc1ccccc1C1=NN(c2ccccc2)C(c2ccc(Br)cc2)C1 (stereo not shown) [Compound 2c, 1-Phenyl-3(2-hydroxy-phenyl)-5-(4-bromo-phenyl)-2-pyrazoline] | 
8 | > 500 | > 500 | 13.7 ± 0.47 | CC(=O)Nc1ccc(C2CC(c3ccccc3O)=NN2c2ccccc2)cc1 (stereo not shown) [Compound 2j, 1-Phenyl-3(2-hydroxy-phenyl)-5-(4-acetamidophenyl)-2-pyrazoline] | 
9 | > 500 | > 500 | 15.4 ± 0.38 | COc1ccc(C2CC(c3ccccc3O)=NN2c2ccccc2)cc1 (stereo not shown) [Compound 2e, 1-Phenyl-3(2-hydroxy-phenyl)-5-(4-methoxyphenyl)-2-pyrazoline] | 
